Results published in ChEMBL document CHEMBL1145173, “Stereoselective synthesis of [L-Arg-L/D-3-(2-naphthyl)alanine]-type (E)-alkene dipeptide isosteres and its application to the synthesis and biological evaluation of pseudopeptide analogues of the CXCR4 antagonist FC131” (J Med Chem, 2005).
pEC50, pIC50: −log10 of the molar value. Where a SMILES comes first, the peptide text is derived from it.

Assays:
MT4 [1] = assay: Effective concentration against HIV-induced cytopathogenicity in MT-4 cells; assay type: functional, cell-based; conditions: Homo sapiens
MT4 [2] = assay: Cytotoxic concentration against the mock infected MT-4 cells; assay type: functional; conditions: Homo sapiens
Summary of the method: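 MT-4 cells (RPMI 1640, 10% heat-inactivated FCS, penicillin/streptomycin) without virus, 1.5×10^4 cells/well, exposed to graded compound concentrations for 5 days at 37 °C in CO₂; viable cells counted by MTT method; CC₅₀ from loss of viability; mean of at least three independent experiments.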

[3] = biological target: C-X-C chemokine receptor type 4 (Homo sapiens, UniProt P61073); assay: Inhibition of [125I]SDF-1 binding to C-X-C chemokine receptor type 4 expressed in CHO cells; assay type: cell-based
C-X-C chemokine receptor type 4, sequence (P61073 whole entry): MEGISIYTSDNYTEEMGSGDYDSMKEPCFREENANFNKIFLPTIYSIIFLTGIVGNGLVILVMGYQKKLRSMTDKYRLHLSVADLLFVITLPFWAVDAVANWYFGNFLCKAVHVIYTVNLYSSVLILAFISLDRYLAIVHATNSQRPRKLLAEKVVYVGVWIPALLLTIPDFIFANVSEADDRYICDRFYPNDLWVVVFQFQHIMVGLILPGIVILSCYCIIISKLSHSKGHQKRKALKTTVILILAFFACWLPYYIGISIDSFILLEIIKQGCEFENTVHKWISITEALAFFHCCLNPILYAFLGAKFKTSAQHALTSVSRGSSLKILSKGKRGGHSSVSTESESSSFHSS

SMILES	pIC50 [3]	pEC50 (MT4 [1])	CC50 (MT4 [2]) [nM]
Cc1cn([C@H]2C[C@H](N=[N+]=[N-])[C@@H](CO)O2)c(=O)[nH]c1=O [ZIDOVUDINE]		7.74	57000
NCCCC[C@@H]1NC(=O)[C@H](CCCN=C(N)N)NC(=O)[C@H](Cc2ccc(O)cc2)NC(=O)[C@@H](NC(=O)[C@H](Cc2ccc3ccccc3c2)NC(=O)[C@H](CCCN=C(N)N)NC(=O)[C@@H](N)CCCN=C(N)N)CSSC[C@@H](C(=O)N[C@@H](CCCN=C(N)N)C(=O)O)NC(=O)[C@H](CCCNC(N)=O)NC(=O)[C@H](CCCN=C(N)N)NC(=O)[C@H](Cc2ccc(O)cc2)NC(=O)[C@@H]2CCCN2C(=O)[C@@H](CCCCN)NC1=O (HELM PEPTIDE1{R.R.[O=C([C@H](Cc1ccc2ccccc2c1)N[*:1])[*:2]].C.Y.R.K.[dK].P.Y.R.[Cit].C.R}$PEPTIDE1,PEPTIDE1,4:R3-13:R3$$$V2.0) [listing 1 of 2 here]			> 10000
N=C(N)NCCC[C@@H]1NC(=O)[C@@H](Cc2ccc(O)cc2)NC(=O)CNC(=O)[C@@H](Cc2ccc3ccccc3c2)NC(=O)[C@H](CCCN=C(N)N)NC1=O		5.72	> 100000
NCCCC[C@@H]1NC(=O)[C@H](CCCN=C(N)N)NC(=O)[C@H](Cc2ccc(O)cc2)NC(=O)[C@@H](NC(=O)[C@H](Cc2ccc3ccccc3c2)NC(=O)[C@H](CCCN=C(N)N)NC(=O)[C@@H](N)CCCN=C(N)N)CSSC[C@@H](C(=O)N[C@@H](CCCN=C(N)N)C(=O)O)NC(=O)[C@H](CCCNC(N)=O)NC(=O)[C@H](CCCN=C(N)N)NC(=O)[C@H](Cc2ccc(O)cc2)NC(=O)[C@@H]2CCCN2C(=O)[C@@H](CCCCN)NC1=O (HELM PEPTIDE1{R.R.[O=C([C@H](Cc1ccc2ccccc2c1)N[*:1])[*:2]].C.Y.R.K.[dK].P.Y.R.[Cit].C.R}$PEPTIDE1,PEPTIDE1,4:R3-13:R3$$$V2.0) [listing 2 of 2 here]	8.41	7.46	

Second part, led by results:

pIC50 [3]	SMILES	pEC50 (MT4 [1])	CC50 (MT4 [2]) [nM]
8.35	N=C(N)NCCC[C@@H]1NC(=O)[C@@H](Cc2ccc(O)cc2)NC(=O)NC(=O)[C@H](Cc2ccc3ccccc3c2)NC(=O)[C@H](CCCN=C(N)N)NC1=O	7.14	> 100000
7.49	N=C(N)NCCC[C@@H]1NC(=O)[C@@H](Cc2ccc(O)cc2)NC(=O)CNC[C@H](Cc2ccc3ccccc3c2)NC(=O)[C@H](CCCN=C(N)N)NC1=O	6.01	> 100000
4.68	N=C(N)NCCC[C@@H]1NC(=O)[C@@H](Cc2ccc(O)cc2)NC(=O)CNC(=O)[C@H](Cc2ccc3ccccc3c2)/C=C\[C@H](CCCN=C(N)N)NC1=O	5.04	> 100000
6.74	NC(N)=NCCC[C@@H]1NC(=O)[C@H](CCCN=C(N)N)NC(=O)[C@@H](Cc2ccc(O)cc2)NC(=O)C/C=C/[C@H](Cc2ccc3ccccc3c2)NC1=O	5.62	> 100000
< 4.51	N=C(N)NCCC[C@@H]1NC(=O)[C@@H](Cc2ccc(O)cc2)NC(=O)NC(=O)[C@@H](Cc2ccc3ccccc3c2)/C=C\[C@H](CCCN=C(N)N)NC1=O	5.62	> 100000
